ChEMBL document CHEMBL3351600, “Sulfur, selenium and tellurium pseudopeptides: synthesis and biological evaluation” (Bioorg Med Chem, 2014)

Key:
MDA-MB-468 = assay: Growth inhibition of human MDA-MB-468 cells after 48 hrs; assay type: functional; settings: MDA-MB-468, 48 h
Outline: (§1)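 NCI-60 human tumour cell line panel screen run at the US National Cancer Institute under its standard cytotoxicity protocol. It covers leukaemia, NSCLC, colon, CNS, melanoma, ovarian, renal, prostate and breast lines. An initial single-dose test was followed by five-dose testing with 48 h compound exposure.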

[1] = Growth inhibition of human BT549 cells after 48 hrs; assay type: functional; settings: BT-549, 48 h; outline: as §1
SK-MEL-28 = assay: Growth inhibition of human SK-MEL-28 cells after 48 hrs; assay type: functional; settings: SK-MEL-28, 48 h; outline: as §1
[2] = Growth inhibition of human OVCAR8 cells after 48 hrs; assay type: functional; settings: OVCAR-8, 48 h; outline: as §1
SN12C = assay: Growth inhibition of human SN12C cells after 48 hrs; assay type: functional
Outline: (§2)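 Run by the NCI 58-cell-line screen under its standard cytotoxicity protocol. Compounds were first tested at a single dose, then at five doses. Cells were exposed to compound for 48 h.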

NCI-H226 = assay: Growth inhibition of human NCI-H226 cells after 48 hrs; assay type: functional; settings: NCI-H226, 48 h; outline: as §1
SK-OV-3 = assay: Growth inhibition of human SKOV3 cells after 48 hrs; assay type: functional; settings: SK-OV-3, 48 h; outline: as §2
SK-MEL-5 = assay: Growth inhibition of human SK-MEL-5 cells after 48 hrs; assay type: functional; settings: SK-MEL-5, 48 h; outline: as §2
[3] = Growth inhibition of human EKVX cells after 48 hrs; assay type: functional; outline: as §1
KM12 = assay: Growth inhibition of human KM12 cells after 48 hrs; assay type: functional; settings: KM12, 48 h; outline: as §1
A498 = assay: Growth inhibition of human A498 cells after 48 hrs; assay type: functional; settings: A498, 48 h; outline: as §1
Escherichia coli = assay: Antimicrobial activity against Escherichia coli tolC assessed as inhibition at 20 ug/6 mm disk after 1 to 2 days by agar diffusion assay; assay type: functional
Outline: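 Standard agar diffusion: 6-mm paper disks loaded with 20 µg of compound were placed on inoculated plates. Inhibition-zone diameter (mm) was read after 1 and 2 days of growth.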

SNB-19 = assay: Growth inhibition of human SNB19 cells after 48 hrs; assay type: functional; settings: SNB-19, 48 h; outline: as §2
IGROV-1 = assay: Growth inhibition of human IGROV1 cells after 48 hrs; assay type: functional; settings: IGROV-1, 48 h; outline: as §1
[4] = read-out: pLC50 (the source's name) (converted)

CC1=C(SCCC(=O)OCC(=O)NCCC[Te]c2ccccc2)C(=O)c2ccccc2C1=O
GI50 (MDA-MB-468): 1.66 µM
LC50 (MDA-MB-468): 7.08 µM
TGI (MDA-MB-468; read-out: pTGI (converted)): 3.39 µM
GI50 [1]: 1.66 µM
LC50 (concentration killing 50% of cells) [1]: 9.77 µM
TGI ([1]; read-out: pTGI (converted)): 4.07 µM
GI50 (SK-MEL-28): 2.29 µM
CC50 (SK-MEL-28; [4]): 17.8 µM
TGI (SK-MEL-28; read-out: pTGI (converted)): 5.5 µM
GI50 [2]: 2.75 µM
LC50 [2]: 51.3 µM
TGI ([2]; read-out: pTGI (converted)): 11.5 µM
GI50 (SN12C): 1.86 µM
LC50 (SN12C): 31.6 µM
TGI (SN12C; read-out: pTGI (converted)): 6.17 µM
GI50 (NCI-H226): 1.29 µM
CC50 (NCI-H226; [4]): 6.61 µM
TGI (NCI-H226; read-out: pTGI (converted)): 2.88 µM
GI50 (SK-OV-3): 1.74 µM
CC50 (SK-OV-3; [4]): 12.3 µM
TGI (SK-OV-3; read-out: pTGI (converted)): 4.37 µM
GI50 (SK-MEL-5): 1.29 µM
CC50 (SK-MEL-5; [4]): 5.25 µM
TGI (SK-MEL-5; read-out: pTGI (converted)): 2.63 µM
GI50 [3]: 1.12 µM
CC50 [3, 4]: 53.7 µM
TGI ([3]; read-out: pTGI (converted)): 10.5 µM
GI50 (KM12): 3.63 µM
CC50 (KM12; [4]): 52.5 µM
TGI (KM12; read-out: pTGI (converted)): 12.6 µM
Retention_time: 0.928 min
GI50 (A498): 2 µM
LC50 (A498): 30.2 µM
TGI (A498; read-out: pTGI (converted)): 7.41 µM
diameter of the inhibition zone (DIZ) (Escherichia coli): 11 mm
GI50 (SNB-19): 2.63 µM
CC50 (SNB-19; [4]): 42.7 µM
TGI (SNB-19; read-out: pTGI (converted)): 10.2 µM
GI50 (IGROV-1): 2.14 µM
CC50 (IGROV-1; [4]): 35.5 µM
TGI (IGROV-1; read-out: pTGI (converted)): 6.46 µM
